Compound activity (PubChem BioAssay)
Platelet DG rel – modulates dense granule release in human platelets | 300,000 compounds, 0.22% hits | human platelet-rich plasma, SFLLRN dense granule ATP release, luminescence | AID 1663 | inhibition, %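 (compounds screened at 7.5 µM in platelet-rich plasma)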;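 active means mean replicate score, as percent of positive control, at or above 50; inconclusive means mean below 50 but at least one replicate at or above 50; inactive means mean and every replicate below 50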
SENP1 inh – SENP1 (human) catalytic domain inhibition. recombinant SENP1 catalytic domain, CyPet-SUMO1-YPet FRET cleavage. inhibition, % at 10 µM. 360,000 compounds, 0.21% hits;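 active means inhibition at least 30% at 10 µM, raw YFP signal under a set limit, fluorescence ratio 0.5 to 1.5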;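 further: 0% = enzyme with DMSO and 100% = no enzyme wells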
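Test system: recombinant human SENP1 catalytic domain, His6-tagged / Medium: pH 8 Tris buffer with EDTA, NaCl, BME, BSA, NP40, catalase / Also added: SUMO1 FRET substrate flanked by Cypet and Ypet, 25 nM / Times: 50 min reaction at room temperature / Signal: FRET, CFP and YFP emission / Control set: no-enzyme low control and enzyme-plus-DMSO high control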
SENP6 inh – blocks the human protease SENP6; Q9GZR1; Recombinant SENP6 catalytic domain, aminoluciferin luminescence; inhibition, % at 10 µM; 330,000 compounds, 1.8% hits; AID 2599;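 active means inhibition above about 50% at the single tested dose, limit read from the data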;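 further: plate controls were DMSO wells with enzyme for no effect and DMSO wells lacking enzyme for full effect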
Target sequence (Q9GZR1 628-1112 limits assumed): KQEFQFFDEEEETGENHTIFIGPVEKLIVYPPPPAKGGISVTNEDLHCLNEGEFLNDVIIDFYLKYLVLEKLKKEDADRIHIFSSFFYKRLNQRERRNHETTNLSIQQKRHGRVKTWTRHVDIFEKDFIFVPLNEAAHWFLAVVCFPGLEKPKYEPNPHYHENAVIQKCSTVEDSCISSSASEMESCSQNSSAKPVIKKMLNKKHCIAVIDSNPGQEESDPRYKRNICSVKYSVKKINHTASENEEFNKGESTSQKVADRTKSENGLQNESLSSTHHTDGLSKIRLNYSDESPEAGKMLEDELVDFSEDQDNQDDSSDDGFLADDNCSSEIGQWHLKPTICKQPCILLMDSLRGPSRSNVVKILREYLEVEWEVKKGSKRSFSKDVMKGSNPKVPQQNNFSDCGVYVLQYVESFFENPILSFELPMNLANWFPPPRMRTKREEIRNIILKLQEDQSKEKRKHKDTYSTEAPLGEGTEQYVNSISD
SENP7 inh – blocks the human protease SENP7 | recombinant SENP7, Z-RLRGG-aminoluciferin luminescence, 40 min | Q9BQF6 | inhibition, % at 5 µM | 330,000 compounds, 1.5% hits | AID 434973;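 active means inhibition above about 50% at the single test dose, limit read from the data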;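 further: plate controls were DMSO with enzyme for no effect and no enzyme buffer wells for full effect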
SENP8 block-1 – SENP8 protease inhibition | Q96LD8 | purified SENP8, Z-RLRGG-aminoluciferin cleavage, luminescence | inhibition, % at 10 µM | 330,000 compounds, 1.2% hits; in the data active means inhibition above about 50%
SENP8 block-2 – inhibitors of human SENP8 protease; 360,000 compounds, 0.64% hits; Q96LD8; recombinant SENP8, Nedd8 substrate fluorescence; inhibition, % at 20 µM; AID 602440; in the data active means inhibition mostly above about 40%, no sharp cut-off; inactive means mostly below about 27%
SENP8 conf – confirmation of human SENP8 protease inhibitors | inhibition, % at 25 µM | 1,400 compounds, 15% hits | AID 624319 | shares compounds with SENP8 block-2 | purified SENP8, Nedd8-AMC/pro-Nedd8 cleavage fluorescence, 30 min; in the data active means inhibition mostly above about 39%, no sharp cut-off; inactive means mostly below about 34%
Active calls of the source: *; ? = inconclusive; nt = no result given. The list is not random: actives were taken first. Their share in the collection is about 2.6%.

SMILES	Platelet DG rel	SENP1 inh	SENP6 inh	SENP7 inh	SENP8 block-1	SENP8 block-2	SENP8 conf
O=C(c1cccc2ccccc12)N1CCN(c2ccc([N+](=O)[O-])c(NCc3ccco3)c2)CC1	0.2	6.1	-9.1	0.6	-3.0	42.4*	9.9
COc1ccc(NC(=O)c2cccc(OS(=O)(=O)N(C)C)c2)cc1	0.8	2.4	17.4	23.9	7.3	6.7	nt
COc1cc(C2(c3ccc(O)c(OC)c3)C(=O)Nc3c(C)cc(Br)cc32)ccc1O	5.0	-15.6	-10.0	10.0	-8.0	40.4*	15.3
CC(C)(C)NS(=O)(=O)c1ccc(Oc2ncc(C(F)(F)F)cc2Cl)cc1	4.2	1.8	3.1	1.9	3.7	40.3*	19.6
CC(NC(=O)c1ccc(Cn2cc([N+](=O)[O-])cn2)o1)c1ccccc1 (centres undefined)	-2.4	0.9	0.9	6.3	3.3	49.6*	15.6
COC(=O)c1ccc(N2C(c3ccsc3)=Cc3cc4c(cc3C2CC(=O)c2ccco2)OCO4)cc1 (centres undefined)	nt	-5.6	nt	nt	nt	-45.4	nt
Cc1[nH][nH]c(=O)c1C(c1c(C)[nH][nH]c1=O)c1cn(Cc2ccc(F)cc2)c2ccccc12	nt	-2.1	nt	nt	nt	76.8*	73.1*
CC(SCc1ccccc1)C(=O)Nc1ccccc1 (centres undefined)	-7.1	0.4	-6.3	5.7	1.3	4.6	nt
S=C(Nc1cccc(Cl)c1)N(CCCN1CCCC1)Cc1cccn1Cc1ccc(Cl)cc1	-5.2	-1.2	-7.9	1.9	-0.6	40.3*	29.2
COc1cccc(CNC(=O)[C@@H]2CCCN2C(=O)[C@@H]2CCCN2C(=O)c2cccc(OC)c2)c1	nt	2.9	nt	nt	nt	19.4	nt
O=[N+]([O-])c1ccc(N2CCOCC2)cc1NCc1ccccc1	nt	3.8	13.6	2.7	2.9	42.4*	8.8
COc1cccc(NC(=O)NCc2ccccn2)c1	13.0	-0.2	-0.5	-6.9	-4.1	9.3	nt
CC(Nc1cc(N2CCCC2)ccc1[N+](=O)[O-])c1ccccc1 (centres undefined)	nt	1.7	6.7	1.1	-1.9	45.3*	-2.0
COc1ccc(Nc2nc(N)nc(CN3CCc4ccccc4C3)n2)cc1	8.6	-3.1	6.0	6.1	7.4	43.6*	28.5
COCOc1ccc(-c2cc(=O)c3c(OCOC)cc(OCOC)cc3o2)cc1	0.6	-1.3	-6.5	-8.9	-2.0	-104.6	nt
CC(=O)Nc1ccc(NC(=O)COC(=O)c2ccc([N+](=O)[O-])o2)cc1	nt	1.0	15.0	12.4	12.3	33.6*	85.3*
Cc1cc(C=O)c(C)n1-c1ccc(Oc2ccc([N+](=O)[O-])cn2)cc1	-10.7	0.0	-7.9	-8.7	-0.7	20.9	nt
Cc1noc(NS(=O)(=O)c2ccc(NC(=O)CCC3CCCC3)cc2)c1C	-38.6	2.5	-8.0	-5.4	-13.5	42.7*	-7.9
O=C(CCCO)c1ccc2c(c1)OCCO2	-3.0	1.6	0.4	6.7	-2.2	2.7	nt
Cc1ccc(-n2nnc(-c3cccnc3)n2)cc1	-0.2	1.2	29.5	16.6	22.2	4.7	nt
O=C(O)C1(Nc2ccc([N+](=O)[O-])cc2[N+](=O)[O-])CCCC1	nt	1.7	nt	nt	nt	25.7	nt
O=C(CCl)Nc1cccc(S(=O)(=O)NC2=NCCC2)c1	1.3	0.1	-6.2	-1.6	-3.2	45.7*	10.1
COc1nsnc1NS(=O)(=O)c1ccc(NC(=S)NC(=O)c2ccncc2)cc1	-11.7	-1.6	-0.4	19.4	7.9	24.9	nt
O=C(CSCSCC(=O)Nc1ccc2c(c1)OCO2)Nc1ccc2c(c1)OCO2	-3.7	0.9	3.5	2.6	-1.4	6.5	nt
Cc1csc2c(=O)sc(NC(=O)c3ccco3)nc12	2.5	-169.3	1.8	-1.0	-6.6	-95.7	nt
C[C@H](CCC(=O)O)[C@H]1CC[C@H]2[C@@H]3CC[C@@H]4C[C@H](O)CC[C@]4(C)[C@H]3CC[C@]12C	nt	1.7	4.5	-6.9	3.9	63.8*	13.1
Cc1ccc(OCC(=O)NCCN2CCOCC2)cc1C	3.4	1.8	3.2	6.4	7.9	43.0*	7.9
NNc1nnc2c3cc(F)ccc3n(CCc3ccccc3)c2n1	2.6	-0.2	17.0	-0.7	4.9	51.6*	39.2
